≈ marks a conversion by molar mass, not a printed value.
Experiments:
[1] = Inhibition of Escherichia coli DNA topoisomerase 4 relaxation activity measured for 30 mins
Method in brief: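 TopoIV relaxation plate assay: 1.5 U enzyme with 0.75 µg supercoiled pNO1 plasmid, inhibitor in 10% DMSO/0.008% Tween-20, 37 °C 30 min; E. coli buffer 40 mM HEPES-KOH pH 7.6 with 1 mM ATP, S. aureus buffer 50 mM Tris pH 7.5 with 1.5 mM ATP. Triplex capture, Diamond dye fluorescence 495/537 nm.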

Topoisomerase IV = Topoisomerase IV (Staphylococcus aureus, UniProt P0C1S7+P0C1U9); assay: Inhibition of Staphylococcus aureus DNA topoisomerase 4 relaxation activity measured for 30 mins; type: protein-complex assay
Method in brief: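 TopoIV relaxation plate assay: 1.5 U enzyme with 0.75 µg supercoiled pNO1 plasmid, inhibitor in 10% DMSO/0.008% Tween-20, 37 °C 30 min; E. coli buffer 40 mM HEPES-KOH pH 7.6 with 1 mM ATP, S. aureus buffer 50 mM Tris pH 7.5 with 1.5 mM ATP.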

hERG [2] = assay: Selectivity index, ratio of IC50 for inhibition of hERG fluorescence polarization assay to MIC for antimicrobial activity against multidrug-resisitant Staphylococcus aureus assessed as reduction in bacterial growth; type: toxicity; conditions: human; read-out: Selectivity Index
DNA gyrase [3] = molecular target: DNA gyrase (Escherichia coli, UniProt P0AES4+P0AES6); assay: Inhibition of Escherichia coli DNA gyrase supercoiling incubated for 30 mins in presence of ATP; type: protein-complex assay
Method in brief: (§1)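 Gyrase supercoiling plate assay (triplex capture on streptavidin plates with immobilized biotinylated oligonucleotide): 1.5 U enzyme, 0.75 µg relaxed pNO1 plasmid, inhibitor in 10% DMSO/0.008% Tween-20, 37 °C 30 min, 30 µl. Buffer for E. coli: 35 mM Tris pH 7.5, 1 mM ATP; S. aureus: 40 mM HEPES-KOH pH 7.6, 2 mM ATP, 500 mM K-glutamate. Diamond dye fluorescence (ex 495/em 537 nm). Pre-screen 100 and 1 µM; IC50 from seven concentrations by four-parameter fit, mean of two runs.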

Escherichia coli [4] = assay: Antimicrobial activity against Escherichia coli D22 assessed as reduction in bacterial growth incubated for 20 hrs by broth microdilution analysis; type: functional
Staphylococcus aureus [5] = assay: Antimicrobial activity against cefoxitin/ciprofloxacin/clindamycin/erythromycin/tetracycline/thiamulin/trimethoprim-resistant Staphylococcus aureus assessed as reduction in bacterial growth incubated for 20 hrs by broth microdilution analysis; type: functional
Method in brief: (§2)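 MIC was determined by broth microdilution per CLSI/EUCAST. Inoculum was 10^5 CFU/mL in cation-adjusted Mueller-Hinton broth with TES, with compounds in DMSO, incubated 20 h at 35 °C. MIC was read visually as the lowest concentration without turbidity. Tetracycline was the plate control.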

HepG2 [6] = assay: Cytotoxicity against human HepG2 cells assessed as inhibition of cell growth incubated for 72 hrs by […]; type: functional, cell-based; conditions: HepG2, 72 h
Method in brief: (§3)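 HepG2 in DMEM with 10% FBS, 2 mM glutamine, penicillin/streptomycin, 37 °C, 5% CO₂; seeded 8,000 cells/well, attached overnight, then treated 1.25–100 µM or vehicle for 72 h. Metabolic activity by CellTiter 96 Aqueous One (MTS) absorbance 492 nm.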

[7] = molecular target: DNA topoisomerase 2-alpha (Homo sapiens) (UniProt P11388); assay: Inhibition of human DNA topoisomerase 2-alpha assessed as residual activity at 100 uM incubated for 30 mins relative to control
Sequence of DNA topoisomerase 2-alpha (Homo sapiens) (P11388 whole entry): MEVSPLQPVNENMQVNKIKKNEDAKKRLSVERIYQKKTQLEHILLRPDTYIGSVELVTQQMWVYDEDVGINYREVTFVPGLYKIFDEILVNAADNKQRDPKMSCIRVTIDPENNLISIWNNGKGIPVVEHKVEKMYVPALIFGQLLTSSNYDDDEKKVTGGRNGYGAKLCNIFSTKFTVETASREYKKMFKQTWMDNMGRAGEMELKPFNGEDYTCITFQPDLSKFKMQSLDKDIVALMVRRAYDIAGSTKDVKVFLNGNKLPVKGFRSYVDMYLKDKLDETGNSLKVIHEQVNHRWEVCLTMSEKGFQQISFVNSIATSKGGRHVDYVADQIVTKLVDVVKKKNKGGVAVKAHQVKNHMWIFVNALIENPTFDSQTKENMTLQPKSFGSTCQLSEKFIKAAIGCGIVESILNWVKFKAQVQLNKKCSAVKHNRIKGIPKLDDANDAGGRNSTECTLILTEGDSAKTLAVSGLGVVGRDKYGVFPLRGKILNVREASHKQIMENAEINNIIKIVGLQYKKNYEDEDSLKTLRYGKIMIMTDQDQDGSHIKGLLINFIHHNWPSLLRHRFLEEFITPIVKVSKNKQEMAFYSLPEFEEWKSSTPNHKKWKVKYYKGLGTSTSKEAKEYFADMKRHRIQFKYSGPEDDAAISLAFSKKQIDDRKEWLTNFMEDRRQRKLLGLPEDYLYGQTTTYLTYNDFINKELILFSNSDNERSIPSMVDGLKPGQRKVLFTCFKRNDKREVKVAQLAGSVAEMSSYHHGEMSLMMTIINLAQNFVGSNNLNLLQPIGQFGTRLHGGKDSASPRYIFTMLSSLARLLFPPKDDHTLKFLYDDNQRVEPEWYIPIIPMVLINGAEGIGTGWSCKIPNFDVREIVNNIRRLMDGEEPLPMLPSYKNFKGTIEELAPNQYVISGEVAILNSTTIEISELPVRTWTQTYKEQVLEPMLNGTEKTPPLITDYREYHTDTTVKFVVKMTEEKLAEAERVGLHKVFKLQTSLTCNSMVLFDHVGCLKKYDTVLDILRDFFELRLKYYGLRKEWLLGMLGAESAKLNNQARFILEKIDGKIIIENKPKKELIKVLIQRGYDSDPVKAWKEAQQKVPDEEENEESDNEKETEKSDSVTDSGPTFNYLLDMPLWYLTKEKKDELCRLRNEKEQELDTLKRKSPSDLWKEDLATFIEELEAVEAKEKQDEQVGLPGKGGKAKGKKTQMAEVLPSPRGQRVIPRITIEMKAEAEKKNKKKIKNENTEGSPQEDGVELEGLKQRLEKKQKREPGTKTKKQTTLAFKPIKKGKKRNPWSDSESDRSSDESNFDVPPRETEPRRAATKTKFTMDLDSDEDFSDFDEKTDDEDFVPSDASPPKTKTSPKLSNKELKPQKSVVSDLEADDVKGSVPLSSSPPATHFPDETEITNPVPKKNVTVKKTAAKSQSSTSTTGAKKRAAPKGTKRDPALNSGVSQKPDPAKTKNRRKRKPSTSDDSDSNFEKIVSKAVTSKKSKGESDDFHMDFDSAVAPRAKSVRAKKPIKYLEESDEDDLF

Staphylococcus aureus [8] = assay: Antimicrobial activity against cefoxitin/gentamicin/kanamycin/rifampicin/streptomycin/sulfamethoxazole/tetracycline-resistant Staphylococcus aureus assessed as reduction in bacterial growth incubated for 20 hrs by broth microdilution analysis; type: functional; method in brief: as §2
Escherichia coli [9] = assay: Antimicrobial activity against multidrug-resistant Escherichia coli assessed as reduction in bacterial growth incubated for 20 hrs by broth microdilution analysis; type: functional; method in brief: as §2
[10] = Antimicrobial activity against Salmonella alachua RDK 030c assessed as reduction in bacterial growth incubated for 20 hrs by broth microdilution analysis; type: functional
[11] = molecular target: Voltage-gated inwardly rectifying potassium channel KCNH2 (Homo sapiens, UniProt Q12809); assay: Inhibition of hERG fluorescence polarization assay; type: toxicity
Sequence of Voltage-gated inwardly rectifying potassium channel KCNH2 (Q12809 whole entry): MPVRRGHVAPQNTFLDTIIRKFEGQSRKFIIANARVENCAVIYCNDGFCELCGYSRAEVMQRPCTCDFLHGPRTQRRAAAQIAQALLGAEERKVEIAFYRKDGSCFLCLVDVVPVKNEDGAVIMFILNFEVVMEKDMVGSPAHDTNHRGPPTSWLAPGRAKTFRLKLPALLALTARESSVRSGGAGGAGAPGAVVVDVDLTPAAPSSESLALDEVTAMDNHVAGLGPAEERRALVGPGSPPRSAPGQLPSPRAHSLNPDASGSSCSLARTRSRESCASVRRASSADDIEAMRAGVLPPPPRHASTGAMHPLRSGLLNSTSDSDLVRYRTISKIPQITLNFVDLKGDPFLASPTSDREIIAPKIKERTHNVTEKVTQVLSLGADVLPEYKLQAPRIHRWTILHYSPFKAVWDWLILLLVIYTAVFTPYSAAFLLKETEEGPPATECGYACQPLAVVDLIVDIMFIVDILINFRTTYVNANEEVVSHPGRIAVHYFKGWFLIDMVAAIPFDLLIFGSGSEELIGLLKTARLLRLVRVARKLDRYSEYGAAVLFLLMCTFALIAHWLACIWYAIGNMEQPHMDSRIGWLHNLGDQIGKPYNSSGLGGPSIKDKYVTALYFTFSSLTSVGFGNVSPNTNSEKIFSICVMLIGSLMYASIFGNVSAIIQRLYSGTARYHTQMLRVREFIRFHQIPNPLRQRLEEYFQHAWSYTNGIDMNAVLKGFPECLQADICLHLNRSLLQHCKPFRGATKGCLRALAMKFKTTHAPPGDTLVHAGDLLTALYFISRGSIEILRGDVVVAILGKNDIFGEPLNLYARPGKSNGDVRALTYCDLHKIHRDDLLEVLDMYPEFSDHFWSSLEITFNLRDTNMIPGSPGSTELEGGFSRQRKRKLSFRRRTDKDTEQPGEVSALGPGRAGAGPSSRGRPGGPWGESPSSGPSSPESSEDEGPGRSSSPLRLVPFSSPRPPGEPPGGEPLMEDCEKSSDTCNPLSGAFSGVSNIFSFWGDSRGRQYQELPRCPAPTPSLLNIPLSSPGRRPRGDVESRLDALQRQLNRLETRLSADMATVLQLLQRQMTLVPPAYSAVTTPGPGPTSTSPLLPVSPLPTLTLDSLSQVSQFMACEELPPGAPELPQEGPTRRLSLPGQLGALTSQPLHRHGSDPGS

Acinetobacter baumannii = assay: Antimicrobial activity against Acinetobacter baumannii assessed as reduction in bacterial growth incubated for 20 hrs by broth microdilution analysis; type: functional
DNA gyrase [12] = molecular target: DNA gyrase (Staphylococcus aureus, UniProt P0A0K8+P20831); assay: Inhibition of Staphylococcus aureus DNA gyrase supercoiling incubated for 30 mins in presence of ATP; type: protein-complex assay; method in brief: as §1
Sequence of DNA gyrase (Staphylococcus aureus, UniProt P0A0K8+P20831) (P0A0K8 whole entry): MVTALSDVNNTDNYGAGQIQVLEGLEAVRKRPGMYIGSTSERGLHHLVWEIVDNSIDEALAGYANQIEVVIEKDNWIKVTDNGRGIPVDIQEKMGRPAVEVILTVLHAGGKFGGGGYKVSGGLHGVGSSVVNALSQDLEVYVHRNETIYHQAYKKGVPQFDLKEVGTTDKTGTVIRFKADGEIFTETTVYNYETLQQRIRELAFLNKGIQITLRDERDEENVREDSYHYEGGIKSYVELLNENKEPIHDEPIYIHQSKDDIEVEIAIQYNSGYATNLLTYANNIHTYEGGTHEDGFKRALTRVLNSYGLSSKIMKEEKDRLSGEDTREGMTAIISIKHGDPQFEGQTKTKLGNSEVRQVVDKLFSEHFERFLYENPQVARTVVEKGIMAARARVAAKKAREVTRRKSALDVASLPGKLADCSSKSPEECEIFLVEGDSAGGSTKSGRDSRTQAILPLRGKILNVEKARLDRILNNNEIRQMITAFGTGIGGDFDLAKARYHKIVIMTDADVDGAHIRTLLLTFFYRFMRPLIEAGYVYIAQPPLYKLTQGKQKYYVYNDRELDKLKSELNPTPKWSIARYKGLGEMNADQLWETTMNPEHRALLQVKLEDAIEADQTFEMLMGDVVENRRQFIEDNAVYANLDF
Sequence of DNA gyrase (Staphylococcus aureus, UniProt P0A0K8+P20831) (P20831 whole entry): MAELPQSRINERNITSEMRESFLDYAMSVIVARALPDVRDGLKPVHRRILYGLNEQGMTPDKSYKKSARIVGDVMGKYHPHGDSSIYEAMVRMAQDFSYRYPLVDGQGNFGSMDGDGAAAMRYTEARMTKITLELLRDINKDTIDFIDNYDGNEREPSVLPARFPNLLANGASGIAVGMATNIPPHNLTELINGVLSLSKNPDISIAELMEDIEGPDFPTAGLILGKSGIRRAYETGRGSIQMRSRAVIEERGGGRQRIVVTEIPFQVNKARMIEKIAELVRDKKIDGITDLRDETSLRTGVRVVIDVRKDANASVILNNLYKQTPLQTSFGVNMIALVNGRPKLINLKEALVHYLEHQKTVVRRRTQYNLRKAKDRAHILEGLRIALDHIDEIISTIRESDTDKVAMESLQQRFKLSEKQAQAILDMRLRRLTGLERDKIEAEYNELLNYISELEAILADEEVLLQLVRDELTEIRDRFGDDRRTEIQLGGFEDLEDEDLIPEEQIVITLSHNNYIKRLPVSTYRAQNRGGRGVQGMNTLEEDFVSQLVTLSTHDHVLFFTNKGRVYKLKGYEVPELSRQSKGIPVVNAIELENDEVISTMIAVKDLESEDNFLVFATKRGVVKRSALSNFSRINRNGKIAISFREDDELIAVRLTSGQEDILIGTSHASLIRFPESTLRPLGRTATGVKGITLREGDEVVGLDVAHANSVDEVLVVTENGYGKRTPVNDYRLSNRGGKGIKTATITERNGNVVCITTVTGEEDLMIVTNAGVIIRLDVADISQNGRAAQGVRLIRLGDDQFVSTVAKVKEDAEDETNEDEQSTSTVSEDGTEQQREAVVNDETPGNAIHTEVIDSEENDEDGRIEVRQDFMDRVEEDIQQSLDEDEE

Escherichia coli [13] = assay: Antimicrobial activity against Escherichia coli N43 assessed as reduction in bacterial growth incubated for 20 hrs by broth microdilution analysis; type: functional
Enterococcus faecalis = assay: Antimicrobial activity against Enterococcus faecalis DRK 057 assessed as reduction in bacterial growth incubated for 20 hrs by broth microdilution analysis; type: functional
Escherichia coli [14] = assay: Antimicrobial activity against Escherichia coli ATCC 25922 assessed as reduction in bacterial growth incubated for 20 hrs by broth microdilution analysis; type: functional
Staphylococcus aureus [15] = assay: Antimicrobial activity against Staphylococcus aureus ATCC 29213 assessed as reduction in bacterial growth incubated for 20 hrs by broth microdilution analysis; type: functional; method in brief: as §2
Pseudomonas aeruginosa = assay: Antimicrobial activity against Pseudomonas aeruginosa RDK 184 assessed as reduction in bacterial growth incubated for 20 hrs by broth microdilution analysis; type: functional
Staphylococcus aureus [16] = assay: Antimicrobial activity against multidrug-resistant Staphylococcus aureus assessed as reduction in bacterial growth incubated for 20 hrs by broth microdilution analysis; type: functional; method in brief: as §2
hERG [17] = assay: Selectivity index, ratio of IC50 for inhibition of hERG fluorescence polarization assay to MIC for antimicrobial activity against Staphylococcus aureus ATCC 29213 assessed as reduction in bacterial growth; type: toxicity; conditions: human; read-out: Selectivity Index
Klebsiella pneumoniae = assay: Antimicrobial activity against Klebsiella pneumoniae assessed as reduction in bacterial growth incubated for 20 hrs by broth microdilution analysis; type: functional
HepG2 [18] = assay: Cytotoxicity against human HepG2 cells assessed as inhibition of cell growth at 50 uM incubated for 72 hrs by […]; type: functional; parameters: scale not given: the % may be the effect or the level left; method in brief: as §3

Compound	IC50 [1]	IC50 (Topoisomerase IV)	selectivity ratio (hERG [2])	IC50 (DNA gyrase [3])	MIC (Escherichia coli [4])	MIC (Staphylococcus aureus [5])	Activity [7]	MIC (Staphylococcus aureus [8])	MIC (Escherichia coli [9])	MIC [10]	IC50 [11]	MIC (Acinetobacter baumannii)	IC50 (DNA gyrase [12])	MIC (Escherichia coli [13])	MIC (Enterococcus faecalis)	MIC (Escherichia coli [14])	MIC (Staphylococcus aureus [15])	MIC (Pseudomonas aeruginosa)	MIC (Staphylococcus aureus [16])	MIC (Klebsiella pneumoniae)	also measured
COc1ccc2nccc(OC[C@@H]3CC[C@@H](NC(=O)c4cc(F)c(Cl)c(F)c4)CO3)c2n1	0.073 µM	0.579 µM	≥ 224	0.677 µM	276 µM	0.136 µM	101%	0.136 µM (≈ 0.0631 µg/mL)	> 276 µM	> 276 µM	> 30 µM	276 µM	0.445 µM	0.134 µM	8.62 µM (≈ 4 µg/mL)	276 µM	0.136 µM	> 276 µM	0.269 µM (≈ 0.125 µg/mL)	> 276 µM	IC50 (HepG2 [6]): 9.06 µM; selectivity ratio (hERG [17]): ≥ 224
COc1ccc2nccc(OC[C@H]3CC[C@H](NC(=O)c4ccc(I)c(F)c4)CC3)c2n1	> 100 µM	> 100 µM	≥ 0.125	> 100 µM	239 µM	239 µM	99.1%	> 239 µM	> 239 µM	> 239 µM	> 30 µM	> 239 µM	> 100 µM	239 µM	> 239 µM	239 µM	239 µM	> 239 µM	> 239 µM	> 239 µM	Activity (HepG2 [18]): 96%; selectivity ratio (hERG [17]): ≥ 0.125
CN(C)[C@@H]1C(O)=C(C(N)=O)C(=O)[C@@]2(O)C(O)=C3C(=O)c4c(O)cccc4[C@@](C)(O)[C@H]3C[C@@H]12 [TETRACYCLINE]	–	–	–	–	1 µg/mL	> 4 µg/mL	–	–	> 4 µg/mL	–	–	> 4 µg/mL	–	0.25 µg/mL	–	1 µg/mL	0.25 µg/mL	–	–	> 4 µg/mL	–
COc1ccc2nccc(OC[C@H]3CC[C@H](NC(=O)c4cc(F)c(Cl)c(F)c4)CC3)c2n1	> 100 µM	> 100 µM	≥ 0.108	> 100 µM	277 µM	277 µM	100%	277 µM (≈ 128 µg/mL)	> 277 µM	> 277 µM	> 30 µM	> 277 µM	> 100 µM	277 µM	> 277 µM	277 µM	277 µM	> 277 µM	> 277 µM	> 277 µM	Activity (HepG2 [18]): 96%; selectivity ratio (hERG [17]): ≥ 0.108
COc1ccc2nccc(OC[C@@H]3CC[C@@H](NC(=O)c4ccc(I)c(F)c4)CO3)c2n1	0.092 µM	0.783 µM	≥ 520	0.358 µM	238 µM	0.058 µM	102%	0.058 µM (≈ 0.0312 µg/mL)	> 238 µM	> 238 µM	> 30 µM	> 238 µM	0.271 µM	0.117 µM	> 238 µM	238 µM	0.058 µM	> 238 µM	238 µM (≈ 128 µg/mL)	> 238 µM	IC50 (HepG2 [6]): 11.2 µM; selectivity ratio (hERG [17]): ≥ 520
